Reference: ChEMBL document CHEMBL1132236, “Synthesis and pharmacology of the baclofen homologues 5-amino-4-(4-chlorophenyl)pentanoic acid and the R- and S-enantiomers of 5-amino-3-(4-chlorophenyl)pentanoic acid” (J Med Chem, 1999)
Activity calls are given as the source filed them. The calls are words filed in the database; no cut-off is given here.

What was measured:
GABA B receptor = GABA B receptor (Rattus norvegicus, UniProt O88871+Q9Z0U4); experiment: Displacement of [3H]GABA from Gamma-aminobutyric acid type B receptor; format: protein-complex assay
Summary of the method: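 Rat brain synaptic membranes (male Sprague-Dawley), washed repeatedly in 5 mM Tris-HCl pH 7.1. 0.5 mg protein incubated with 50 nM [3H]GABA plus 20 µM isoguvacine in 50 mM Tris-HCl pH 7.4 with 2.5 mM CaCl2, 45 min at 24 °C. GF/B filtration, scintillation counting.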

[1] = biological target: GABA-A receptor; anion channel; experiment: Inhibition of [3H]muscimol binding to Gamma-aminobutyric acid A (GABA-A) receptor of rat brain membranes; format: cell membranes, Membrane
Summary of the method: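 Male Sprague-Dawley rat brain synaptic membranes, washed repeatedly, resuspended at 1 mg/mL in 50 mM Tris-HCl pH 7.4. Incubated with 10 nM [3H]muscimol for 1 h at 20 °C, competitor 10^-10 to 10^-3 M. Nonspecific binding defined with 1 mM GABA. GF/B filtration, liquid scintillation counting.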

Cavia porcellus [2] = organism: Cavia porcellus; experiment: The compound was tested for inhibition of electrically evoked muscle contractions in isolated longitudinal guinea pig ileum muscle; format: functional
Summary of the method: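 Guinea pig ileum longitudinal muscle strips with myenteric plexus (Paton–Zar) held in Krebs-bicarbonate gassed 5% CO2/95% O2 at 37 °C. After 60 min equilibration, stimulated at 0.1 Hz, 5 ms, 100 V. Isometric contractions recorded, inhibition taken relative to maximal inhibition. EC50 fitted with Hill equation. 20–30 min recovery between curves. At least four preparations from two animals.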

Cavia porcellus [3] = organism: Cavia porcellus; experiment: Sensitivity towards CGP-35348 in isolated longitudinal guinea pig ileum muscle; sensitive; format: functional
Cavia porcellus [4] = organism: Cavia porcellus; experiment: Sensitivity towards CGP-35348 in isolated longitudinal guinea pig ileum muscle; Sensitive; format: functional

GABA B receptor, sequence (Q9Z0U4 whole entry): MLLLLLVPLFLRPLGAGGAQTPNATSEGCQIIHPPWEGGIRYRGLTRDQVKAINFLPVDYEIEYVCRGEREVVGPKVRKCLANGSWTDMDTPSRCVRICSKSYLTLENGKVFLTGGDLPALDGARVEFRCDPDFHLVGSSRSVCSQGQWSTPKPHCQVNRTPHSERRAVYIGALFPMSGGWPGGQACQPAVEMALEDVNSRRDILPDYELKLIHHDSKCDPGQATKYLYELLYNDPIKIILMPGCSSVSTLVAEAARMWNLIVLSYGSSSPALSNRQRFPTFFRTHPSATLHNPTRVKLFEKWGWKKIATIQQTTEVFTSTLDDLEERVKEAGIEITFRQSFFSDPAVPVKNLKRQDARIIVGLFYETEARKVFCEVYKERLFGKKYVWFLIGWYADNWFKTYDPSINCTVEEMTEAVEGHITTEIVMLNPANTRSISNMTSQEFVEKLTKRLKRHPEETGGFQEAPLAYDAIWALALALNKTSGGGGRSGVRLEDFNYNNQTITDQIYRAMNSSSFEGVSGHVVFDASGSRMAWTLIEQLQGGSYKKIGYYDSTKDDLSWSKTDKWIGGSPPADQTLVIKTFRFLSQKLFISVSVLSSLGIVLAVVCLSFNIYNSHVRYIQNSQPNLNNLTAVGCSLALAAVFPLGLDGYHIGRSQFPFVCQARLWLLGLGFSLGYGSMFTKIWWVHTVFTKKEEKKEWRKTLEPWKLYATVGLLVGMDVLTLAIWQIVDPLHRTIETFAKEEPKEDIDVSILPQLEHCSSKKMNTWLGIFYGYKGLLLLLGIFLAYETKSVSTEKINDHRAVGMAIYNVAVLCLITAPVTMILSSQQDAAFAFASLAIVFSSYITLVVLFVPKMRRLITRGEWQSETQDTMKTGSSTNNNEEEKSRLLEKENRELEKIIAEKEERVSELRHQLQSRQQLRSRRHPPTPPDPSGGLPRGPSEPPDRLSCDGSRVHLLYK
GABA B receptor, sequence (O88871 whole entry): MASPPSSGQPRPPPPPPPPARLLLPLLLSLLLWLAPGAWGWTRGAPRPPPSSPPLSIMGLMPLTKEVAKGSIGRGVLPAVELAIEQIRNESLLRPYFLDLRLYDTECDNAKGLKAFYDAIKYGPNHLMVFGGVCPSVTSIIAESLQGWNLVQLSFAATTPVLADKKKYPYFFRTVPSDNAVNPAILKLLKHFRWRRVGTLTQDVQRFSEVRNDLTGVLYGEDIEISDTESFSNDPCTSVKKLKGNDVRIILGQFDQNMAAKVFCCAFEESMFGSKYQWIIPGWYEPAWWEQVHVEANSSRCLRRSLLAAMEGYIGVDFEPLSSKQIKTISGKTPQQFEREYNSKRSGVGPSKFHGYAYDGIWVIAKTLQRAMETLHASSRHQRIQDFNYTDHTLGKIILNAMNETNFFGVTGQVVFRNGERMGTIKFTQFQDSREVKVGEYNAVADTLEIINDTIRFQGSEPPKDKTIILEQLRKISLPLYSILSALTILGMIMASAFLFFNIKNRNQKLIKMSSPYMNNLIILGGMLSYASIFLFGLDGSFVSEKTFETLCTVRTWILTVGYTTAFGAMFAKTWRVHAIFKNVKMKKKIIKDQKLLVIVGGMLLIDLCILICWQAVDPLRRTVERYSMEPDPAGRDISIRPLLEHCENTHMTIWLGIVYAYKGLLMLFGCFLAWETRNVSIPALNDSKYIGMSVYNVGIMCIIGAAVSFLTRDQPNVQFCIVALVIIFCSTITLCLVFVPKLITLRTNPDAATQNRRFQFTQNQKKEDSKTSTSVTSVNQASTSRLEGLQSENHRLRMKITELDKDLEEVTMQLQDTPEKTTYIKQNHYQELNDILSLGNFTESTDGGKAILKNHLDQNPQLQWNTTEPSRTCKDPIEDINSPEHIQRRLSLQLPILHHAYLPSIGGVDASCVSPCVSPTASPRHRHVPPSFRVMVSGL

| Structure (SMILES) | IC50 (GABA B receptor) | IC50 [1] | EC50 (Cavia porcellus [2]) | Sensitivity (Cavia porcellus [3]) | Sensitivity (Cavia porcellus [4]) |
| --- | --- | --- | --- | --- | --- |
| NCC(CCC(=O)O)c1ccc(Cl)cc1 (stereo unspecified) | > 0.14 µM | > 100 µM | > 3000 µM | – | – |
| NCC[C@@H](CC(=O)O)c1ccc(Cl)cc1 | > 0.14 µM | > 100 µM | 310 µM | inactive | – |
| NCC[C@H](CC(=O)O)c1ccc(Cl)cc1 | 7.4 µM | > 100 µM | 11 µM | – | inactive |
| NC[C@@H](CC(=O)O)c1ccc(Cl)cc1 | – | > 100 µM | 3300 µM | – | – |
| NC[C@H](CC(=O)O)c1ccc(Cl)cc1 [ARBACLOFEN] | – | > 100 µM | 11 µM | – | Active |
